Where a chain is given by its changes, count along the chain named.
How the values were obtained:
[1] = system: Kv1.2/Kv2.1 chimeric channel; test: Two-electrode voltage clamp of Kv1.2/2.1 chimera K+ currents in Xenopus oocytes; format: cell-based; conditions: 10 µM AA
[2] = biological target: T1, Kv4.2 K318E mutant channels (co-injected with KChIP1b) (Rattus norvegicus, UniProt Q63881, K318E); test: Two-electrode voltage clamp, K318E mutant Kv4.2/KChIP1b in Xenopus oocytes; format: cell-based; conditions: 10 µM AA
T1 sequence (Q63881 1-630 K318E): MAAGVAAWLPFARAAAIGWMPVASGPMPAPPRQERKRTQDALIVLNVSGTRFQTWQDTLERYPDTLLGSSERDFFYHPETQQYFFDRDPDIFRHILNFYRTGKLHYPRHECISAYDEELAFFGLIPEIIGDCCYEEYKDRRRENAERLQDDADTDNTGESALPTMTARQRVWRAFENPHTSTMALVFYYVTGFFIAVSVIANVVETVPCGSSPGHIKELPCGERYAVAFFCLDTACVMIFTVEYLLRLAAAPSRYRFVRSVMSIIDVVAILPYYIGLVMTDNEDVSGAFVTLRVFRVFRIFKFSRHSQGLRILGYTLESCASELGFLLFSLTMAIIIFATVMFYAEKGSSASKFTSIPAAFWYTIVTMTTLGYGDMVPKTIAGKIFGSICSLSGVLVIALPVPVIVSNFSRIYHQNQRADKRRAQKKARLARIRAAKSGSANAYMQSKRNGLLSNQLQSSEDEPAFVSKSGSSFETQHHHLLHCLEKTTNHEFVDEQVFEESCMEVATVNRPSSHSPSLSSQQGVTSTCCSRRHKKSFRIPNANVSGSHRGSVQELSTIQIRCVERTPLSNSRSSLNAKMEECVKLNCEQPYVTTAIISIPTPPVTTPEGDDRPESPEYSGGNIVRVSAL
In short: (§1)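 Xenopus oocytes co-expressing rat Kv4.2 (WT or mutant) with equimolar KChIP1b were recorded by two-electrode voltage clamp at room temperature. Peak conductance was calculated as G = I/(Vm − Vh), with Vh = −100 mV, and normalized to each cell's Gmax. It was plotted against step potential without and with 10 μM AA and fit to a first-order Boltzmann function to give V1/2 and slope.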

[3] = biological target: T2, Kv4.2 K318R mutant channels (co-injected with KChIP1b) (Rattus norvegicus, UniProt Q63881, K318R); test: Two-electrode voltage clamp, K318R mutant Kv4.2/KChIP1b in Xenopus oocytes; format: cell-based; conditions: 10 µM AA, 10 min
T2 sequence (Q63881 1-630 K318R): T1 sequence (Q63881 1-630 K318E) with E318R
In short: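 Rat Kv4.2 (WT or QuikChange mutant) RNA co-injected equimolar with KChIP1b, 5–10 ng/oocyte, into Xenopus oocytes held 1–5 d at 17–19 °C. Two-electrode voltage clamp at room temperature in perfused Na/K methanesulfonate HEPES saline, pH 7.4–7.5, with P/−4 or P/−6 leak subtraction. Peak current at +40 mV (from −90 mV) after 10 min of 10 μM AA is expressed relative to pre-AA current. Mean ± SE, n = cells.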

[4] = system: group of mutant Kv4.2 channels (V261F, K318Q, V261F/K318Q); test: Two-electrode voltage clamp, grouped mutant Kv4.2 channels; format: cell-based, rat; conditions: 10 µM AA
In short: as §1

V1/2 of conductance-voltage curve with AA [2]: −25.2 mV
shift in V1/2 in the presence of AA [2]: +5 mV
slope factor (k) of Boltzmann fit with AA [2]: 7.1
inhibition of peak K+ current by AA, effect of mutation [3]: preserved the strong inhibition by AA
Compound: CCCCC/C=C\C/C=C\C/C=C\C/C=C\CCCC(=O)O [AA, arachidonic acid]
modulation of Kv1.2/2.1 K+ currents by AA [1]: not modulated by AA
increase in current ([1]; n = 8, +110 mV test potential): 1.1 ± 2.1%
inhibition of peak K+ current by AA, effect of mutation ([2]; 10 min): did not impair the inhibition of current by AA
average shift in V1/2 in the presence of AA for the three mutant constructs [4]: +5.7 mV

From article PMC3667888 (Channels, 2013)
